The target in data set [1] is T1, tRNA (guanine-N(1)-)-methyltransferase (Pseudomonas aeruginosa (strain ATCC 15692 / DSM 22644 / CIP 104116 / JCM14847 / LMG 12228 / 1C / PRS 101 / PAO1), UniProt Q9HXQ1).
T1 sequence (Q9HXQ1 whole entry): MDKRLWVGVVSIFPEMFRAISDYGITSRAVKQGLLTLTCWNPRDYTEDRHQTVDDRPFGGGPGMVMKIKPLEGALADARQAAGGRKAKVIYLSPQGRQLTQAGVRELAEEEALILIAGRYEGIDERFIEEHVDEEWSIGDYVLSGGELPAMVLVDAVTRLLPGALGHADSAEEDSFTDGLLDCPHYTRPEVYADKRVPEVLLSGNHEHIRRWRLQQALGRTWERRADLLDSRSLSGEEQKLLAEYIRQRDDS
In words: Inhibition of Pseudomonas aeruginosa tRNA (guanine(37)-N1)-methyltransferase (Leu5 to Asp25 residues) expressed in Escherichia coli BL21 (DE3) Rosetta T1R cells assessed as reduction in S-adenosyl-L-homocysteine production preincubated for 15 mins followed by 1.5 uM of tRNALeu(CAG) substrate and SAM addition and measured after 45 mins by MTase-Glo assay. In a few lines: (§1)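 MTase-Glo luminescence assay. 8 nM TrmD preincubated 15 min at ambient temperature with serially diluted inhibitor (0–500 μM) in 50 mM Tris-HCl pH 8.0, 80 mM NaCl, 1 mM MgCl2, 0.5 mM DTT, 0.01% Triton X-100. Reaction with 2 μM SAM and tRNALeu(CAG), 45 min at 37 °C. Detection 30 min in the dark, SAH read against a standard curve. IC50 by nonlinear regression. Two independent experiments in duplicate.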

Data set [2] deals with Staphylococcus aureus. In words: Antibacterial activity against methicillin-resistant Staphylococcus aureus ATCC 43300 at 100 uM incubated for 24 hrs. Format: functional, organism-based. In a few lines:
(§2)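 Single-concentration growth screen: 100 μM test compound with log-phase bacteria at about 5×10^5 cells/mL. Incubation 24 h at 37 °C. Growth read by OD600 and given as percent of untreated control. MRSA was grown in cation-adjusted Mueller–Hinton broth. M. smegmatis was grown in complete Middlebrook 7H9. Ampicillin and kanamycin served as positive controls.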

Data set [3] relates to Enterococcus faecalis. In words: Antibacterial activity against Enterococcus faecalis ATCC 51299 at 100 uM incubated for 24 hrs. It counts as functional, organism-based. In a few lines:
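Single-concentration screen in brain heart infusion broth. Log-phase cells at ~5×10^5 cells/mL were grown with 100 μM compound for 24 h at 37 °C. Growth was read as OD600 and expressed as a percentage of untreated wells. DMSO and blank controls were included.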

In data set [4] the test system is Streptococcus pneumoniae. Nature of the data set: Antibacterial activity against Streptococcus pneumoniae ATCC 49619 at 100 uM incubated for 24 hrs. Format: functional, organism-based. In a few lines:
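Single 100 μM screen in MH medium with 3% defibrinated sheep blood at 37 °C under 5% CO2, ~5×10^5 cells/mL, 24 h.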

Data set [5] concerns Mycolicibacterium smegmatis. Nature of the data set: Antibacterial activity against Mycolicibacterium smegmatis MC2 155 at 100 uM incubated for 24 hrs. It counts as functional, organism-based. In a few lines:
as §2

The subject of data set [6] is Mycobacterium tuberculosis. Nature of the data set: Antibacterial activity against Mycobacterium tuberculosis ATCC 27294 at 100 uM incubated for 7 days. It counts as functional, organism-based.
Data set [7] relates to Pseudomonas aeruginosa. Nature of the data set: Antibacterial activity against Pseudomonas aeruginosa PA14 incubated for 24 hrs by serial broth microdilution method. Format: functional, organism-based. In a few lines: (§3)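 Log-phase cultures from four colonies grown overnight at 37 °C, inoculated at ~5×10^5 cells/mL in cation-adjusted Mueller–Hinton broth with serially diluted compound. Grown 24 h at 37 °C, then OD600 read. MIC50/MIC90 are the concentrations giving 50%/90% growth inhibition relative to drug-free controls. Two independent experiments in duplicate.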
In general terms: Broth dilution looks for growth in wells or tubes with falling amounts of substance.

Data set [8] relates to Acinetobacter baumannii. In words: Antibacterial activity against Acinetobacter baumannii ATCC 17961 incubated for 24 hrs by serial broth microdilution method. Format: functional. In a few lines: as §3
Data set [9] deals with Klebsiella pneumoniae. Nature of the data set: Antibacterial activity against Klebsiella pneumoniae ATCC 13883 incubated for 24 hrs by serial broth microdilution method. Format: functional, organism-based. In a few lines: as §3
For data set [10], the system named is Salmonella enteritidis. Nature of the data set: Antibacterial activity against Salmonella enteritidis ATCC 13076 incubated for 24 hrs by serial broth microdilution method. Particulars: Salmonella enterica subsp. enterica serovar Enteritidis. Format: functional. In a few lines: as §3
Data set [11] deals with Escherichia coli. Nature of the data set: Antibacterial activity against Escherichia coli BW25113 incubated for 24 hrs by serial broth microdilution method. Format: functional, organism-based. In a few lines: as §3
The subject of data set [12] is Staphylococcus aureus. In words: Antibacterial activity against methicillin-resistant Staphylococcus aureus ATCC 43300 incubated for 24 hrs by serial broth microdilution method. It counts as functional. In a few lines: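 Growth read by OD600. MRSA in cation-adjusted Mueller–Hinton broth, M. smegmatis in complete 7H9. MIC50 and MIC90 are 50% and 90% growth inhibition versus drug-free controls. Two independent experiments, each in duplicate.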

The test system of data set [13] is Enterococcus faecalis. Nature of the data set: Antibacterial activity against Enterococcus faecalis ATCC 51299 incubated for 24 hrs by serial broth microdilution method. Format: functional, organism-based. In a few lines: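 Broth microdilution in brain heart infusion broth, ~5×10^5 cells/mL log-phase inoculum, serial compound dilutions, 24 h at 37 °C, OD600 read-out. MIC50/MIC90 are the concentrations giving 50%/90% growth inhibition relative to drug-free controls. Two independent experiments in duplicate.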

The test system of data set [14] is Streptococcus pneumoniae. In words: Antibacterial activity against Streptococcus pneumoniae ATCC 49619 incubated for 24 hrs by serial broth microdilution method. It counts as functional. In a few lines: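 Cultured in MH medium plus 3% defibrinated sheep blood at 37 °C, 5% CO2. Log-phase inoculum ~5×10^5 cells/mL was exposed to serial compound dilutions for 24 h. MIC50/MIC90 are relative to drug-free controls. Two independent experiments in duplicate.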

For data set [15], the system named is Erythrocyte. Nature of the data set: Hemolytic activity in human RBC at 100 uM measured after 1 hr. Format: ADME, cell-based. In a few lines: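 Fresh human RBCs were PBS-washed and resuspended to OD600 24, then mixed 1:1 by volume with compound serially diluted in PBS. Incubated 1 h at 37 °C without shaking and centrifuged at 1000g for 15 min. Triton X-100 served as positive control. Run in triplicate.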

The target of data set [16] is T2, tRNA (guanine-N(1)-)-methyltransferase (Pseudomonas aeruginosa (strain ATCC 15692 / DSM 22644 / CIP 104116 / JCM14847 / LMG 12228 / 1C / PRS 101 / PAO1)) (UniProt Q9HXQ1).
T2 sequence (whole entry): T1 sequence (Q9HXQ1 whole entry)
Nature of the data set: Binding affinity to Pseudomonas aeruginosa tRNA (guanine(37)-N1)-methyltransferase (Leu5 to Asp25 residues) expressed in Escherichia coli BL21 (DE3) Rosetta T1R cells assessed as thermal stabilization of protein by measuring change in melting temperature at 0.1 mM by SYPRO orange based thermal shift assay. In a few lines: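 Thermal shift: 4 μM TrmD with 5× SYPRO Orange and ligand in 50 mM Tris-HCl pH 8, 150 mM NaCl, 1 mM MgCl2, 1 mM DTT, 0.05% Tween-20. Buffer-only control. Heated from 25 to 95 °C in a real-time PCR instrument, and Tm taken as the unfolding midpoint. Ligand levels: SAH 2 mM, inhibitors 0.1 mM.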

Data set [17] has as its target T2, tRNA (guanine-N(1)-)-methyltransferase (Pseudomonas aeruginosa (strain ATCC 15692 / DSM 22644 / CIP 104116 / JCM14847 / LMG 12228 / 1C / PRS 101 / PAO1)). In words: Inhibition of Pseudomonas aeruginosa tRNA (guanine(37)-N1)-methyltransferase (Leu5 to Asp25 residues) expressed in Escherichia coli BL21 (DE3) Rosetta T1R cells assessed as reduction in S-adenosyl-L-homocysteine production up to 50 uM preincubated for 15 mins followed by 1.5 uM of tRNALeu(CAG) substrate and SAM addition and measured after 45 mins by MTase-Glo assay. In a few lines: as §1

Calls of active or inactive are those of the source. Unless noted, no cut-off for these calls is given here.

For the compound `Cl.NCCOCCOCCNCc1ccc(CNC(=O)c2csc3nc[nH]c(=O)c23)cc1`, the IC50 (usually the concentration that inhibits the measured activity by half) in data set [1] stood at 450 nM. The outcome in data set [2], in [3], in data set [4], in data set [5], in data set [6] and in [7] was inactive. In addition, the result in [8], in data set [9], in [10], in data set [11], in [12] and in data set [13] was inactive. Moreover, in [14], the outcome was inactive. Also, the Activity result in data set [15] is recorded as “Non-Toxic”.

For `COc1ncnc2scc(C(=O)NCc3ccc(CNCc4ccccc4)cc3)c12`, the ΔTm (commonly the shift of the melting midpoint relative to a reference) in [16] fell in the range of 1 to 2 °C. The Activity result in data set [15] is given as “Non-Toxic”. For the same compound, the inhibition result in data set [17] was “inactive”.

For the compound `Cl.NCCCCCNCc1ccc(CNC(=O)c2csc3nc[nH]c(=O)c23)cc1`, the IC50 in [1] worked out at 110 nM. In addition, the outcome in data set [2], in data set [3], in data set [4], in data set [5], in [6] and in data set [7] was inactive. Besides, the outcome in [8], in data set [9], in [10], in data set [11], in data set [12] and in [13] was inactive. The result in data set [14] was inactive. The Activity result in data set [15] was “Non-Toxic”.

In the case of `O=C(NCc1ccc(CNC(=O)c2cc(=O)c(O)cn2O)cc1)c1csc2nc[nH]c(=O)c12`, the IC50 in data set [1] was 700 nM. In addition, the outcome in data set [2], in data set [3], in data set [4], in [5], in data set [6] and in data set [7] was inactive. Further, the result in data set [8], in [9], in [10], in data set [11], in data set [12] and in data set [13] was inactive. The result in [14] was inactive. Further, the Activity entry in data set [15] is listed as “Non-Toxic”.

On to `COc1ncnc2scc(C(=O)NCc3ccc(CN4CCOCC4)cc3)c12`, for which, in data set [16], the shift in melting temperature (ΔTm) is 1 to 2 °C. Further, the Activity result in data set [15] is given as “Non-Toxic”. Also, the inhibition result in data set [17] was “inactive”.

With `Cl.NCCCCCCCNCc1ccc(CNC(=O)c2csc3nc[nH]c(=O)c23)cc1`, the IC50 in data set [1] amounted to 140 nM. In addition, the result in [2], in data set [3], in data set [4], in data set [5], in [6] and in data set [7] was inactive. The outcome in [8], in [9], in [10], in data set [11], in [12] and in data set [13] was inactive. The result in [14] was inactive. Further, in [15], the Activity entry is recorded as “Non-Toxic”.

Turning to `Cl.NCCCCNCc1ccc(CNC(=O)c2csc3nc[nH]c(=O)c23)cc1`, the IC50 in data set [1] is 80 nM. The outcome in [2], in data set [3], in [4], in data set [5], in data set [6] and in data set [7] was inactive. Also, the outcome in data set [8], in data set [9], in data set [10], in data set [11], in data set [12] and in data set [13] was inactive. In addition, the result in data set [14] was inactive. For the same compound, the Activity result in data set [15] is reported as “Non-Toxic”.

Turning to `CCCCCCCCNCc1ccc(CNC(=O)c2csc3ncnc(OC)c23)cc1`, in data set [16], the ΔTm is 1 to 2 °C. For the same compound, the Activity result in data set [15] is “Non-Toxic”. In addition, the inhibition entry in data set [17] is “inactive”.

Consider `CCCOc1ncnc2scc(C(=O)NCc3ccc(CNCc4ccccc4)cc3)c12`, for which the ΔTm in data set [16] was in the range of 1 to 2 °C. Besides, in data set [15], the Activity entry is recorded as “Non-Toxic”. Further, in [17], the inhibition result was “inactive”.

Regarding `CCCCCCCCNCc1ccc(CNC(=O)c2csc3ncnc(OCCC)c23)cc1`, the ΔTm in [16] is 1 to 2 °C. In addition, the inhibition entry in data set [17] was “inactive”.

As to `CCCOc1ncnc2scc(C(=O)NCc3ccc(CN4CCOCC4)cc3)c12`, in data set [16], the ΔTm lay within 1 to 2 °C. Moreover, the Activity result in [15] is recorded as “Non-Toxic”. Further, the inhibition result in [17] is “inactive”.

As for `CCCCCCOc1ncnc2scc(C(=O)NCc3ccc(CNCc4ccccc4)cc3)c12`, the ΔTm in data set [16] is 1 to 2 °C. Also, the inhibition entry in data set [17] was “inactive”.

For the compound `CCCCCCCCNCc1ccc(CNC(=O)c2csc3ncnc(OCCCCCC)c23)cc1`, in [16], the ΔTm fell in the range of 1 to 2 °C. For the same compound, the inhibition result in data set [17] was “inactive”.

Values taken from ChEMBL document CHEMBL4373727, “Thienopyrimidinone Derivatives That Inhibit Bacterial tRNA (Guanine37-N1)-Methyltransferase (TrmD) by Restructuring the Active Site with a Tyrosine-Flipping Mechanism” (J Med Chem, 2019).
